What was measured:
[1] = target: T1, Disintegrin and metalloproteinase domain-containing protein 17 (Homo sapiens, UniProt P78536); assay: Inhibition of human TACE at 10 uM after 5 mins
Stromelysin-1 [2] = target: T2, Stromelysin-1 (Homo sapiens, UniProt P08254); assay: Inhibition of human MMP-3 using NFF-2 as substrate at 10 uM after 30 mins
Target sequence in this assay (P08254 100-477 limits assumed): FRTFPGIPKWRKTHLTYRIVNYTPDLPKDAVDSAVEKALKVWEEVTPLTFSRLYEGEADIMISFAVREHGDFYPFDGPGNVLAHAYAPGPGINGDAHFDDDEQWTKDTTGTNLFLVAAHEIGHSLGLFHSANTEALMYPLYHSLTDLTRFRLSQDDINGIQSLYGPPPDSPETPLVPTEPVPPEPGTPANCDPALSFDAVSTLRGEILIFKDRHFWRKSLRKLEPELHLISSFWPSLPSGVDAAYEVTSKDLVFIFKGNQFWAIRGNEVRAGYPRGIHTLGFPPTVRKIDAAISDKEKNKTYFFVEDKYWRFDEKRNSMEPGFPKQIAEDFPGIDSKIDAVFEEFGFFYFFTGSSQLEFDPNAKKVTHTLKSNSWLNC

[3] = target: T3, Interstitial collagenase (Homo sapiens) (UniProt P03956); assay: Inhibition of human MMP-1 using DNP-Pro-Cha-Gly-Cys(Me)-His-Ala-Lys(n-Me-Abz)-NH2 as substrate at 10 uM after 40 mins
T3 sequence (whole entry): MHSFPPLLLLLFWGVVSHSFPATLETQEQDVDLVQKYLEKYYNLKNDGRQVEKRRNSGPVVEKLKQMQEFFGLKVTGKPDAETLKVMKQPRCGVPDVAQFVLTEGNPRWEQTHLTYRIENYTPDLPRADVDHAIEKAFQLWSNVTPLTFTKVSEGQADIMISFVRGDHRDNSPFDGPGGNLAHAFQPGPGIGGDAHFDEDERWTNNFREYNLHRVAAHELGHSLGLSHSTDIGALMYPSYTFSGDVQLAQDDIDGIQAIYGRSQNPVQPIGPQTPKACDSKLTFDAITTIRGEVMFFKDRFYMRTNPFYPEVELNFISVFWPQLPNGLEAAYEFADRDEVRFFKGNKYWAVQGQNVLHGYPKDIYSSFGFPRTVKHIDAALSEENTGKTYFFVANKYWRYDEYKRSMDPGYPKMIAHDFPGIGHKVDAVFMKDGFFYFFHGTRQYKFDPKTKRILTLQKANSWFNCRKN

Neutrophil collagenase = Neutrophil collagenase (Homo sapiens, UniProt P22894); assay: Inhibition of human MMP-8 using Mca-Pro-Cha-Gly-Nva-His-Ala-Dpa-NH2 as substrate after 120 mins
[4] = target: T4, Matrix metalloproteinase-9 (Homo sapiens, UniProt P14780); assay: Inhibition of human MMP-9 using NFF-2 as substrate at 10 uM after 90 mins
Interstitial collagenase = target: T5, Interstitial collagenase (Homo sapiens, UniProt P03956); assay: Inhibition of human MMP-1 using DNP-Pro-Cha-Gly-Cys(Me)-His-Ala-Lys(n-Me-Abz)-NH2 as substrate after 40 mins
T5 sequence (P03956 whole entry): T3 sequence (whole entry)

[5] = target: T6, 72 kDa type IV collagenase (Homo sapiens, UniProt P08253); assay: Inhibition of human MMP-2 using NFF-2 as substrate after 90 mins
Target sequence in this assay (P08253 whole entry): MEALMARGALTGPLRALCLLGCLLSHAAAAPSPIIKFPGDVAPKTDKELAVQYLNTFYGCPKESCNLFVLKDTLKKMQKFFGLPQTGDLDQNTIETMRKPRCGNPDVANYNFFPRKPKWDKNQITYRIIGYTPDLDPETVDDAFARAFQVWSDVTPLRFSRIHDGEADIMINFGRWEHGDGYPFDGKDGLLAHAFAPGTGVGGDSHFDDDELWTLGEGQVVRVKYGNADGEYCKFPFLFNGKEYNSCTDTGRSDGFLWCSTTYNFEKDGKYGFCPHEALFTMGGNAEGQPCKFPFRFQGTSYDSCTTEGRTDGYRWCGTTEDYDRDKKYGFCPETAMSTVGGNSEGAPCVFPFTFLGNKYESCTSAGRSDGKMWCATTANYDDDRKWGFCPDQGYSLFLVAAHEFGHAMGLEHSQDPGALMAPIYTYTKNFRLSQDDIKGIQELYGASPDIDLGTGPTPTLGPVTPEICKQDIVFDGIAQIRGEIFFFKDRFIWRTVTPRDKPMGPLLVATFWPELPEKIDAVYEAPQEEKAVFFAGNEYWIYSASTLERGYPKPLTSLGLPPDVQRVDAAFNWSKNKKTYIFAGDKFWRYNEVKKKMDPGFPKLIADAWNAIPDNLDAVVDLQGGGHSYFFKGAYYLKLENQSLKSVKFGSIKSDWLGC

Stromelysin-1 [6] = target: T2, Stromelysin-1; assay: Inhibition of human MMP-3 using NFF-2 as substrate after 30 mins
Target sequence in this assay (P08254 whole entry): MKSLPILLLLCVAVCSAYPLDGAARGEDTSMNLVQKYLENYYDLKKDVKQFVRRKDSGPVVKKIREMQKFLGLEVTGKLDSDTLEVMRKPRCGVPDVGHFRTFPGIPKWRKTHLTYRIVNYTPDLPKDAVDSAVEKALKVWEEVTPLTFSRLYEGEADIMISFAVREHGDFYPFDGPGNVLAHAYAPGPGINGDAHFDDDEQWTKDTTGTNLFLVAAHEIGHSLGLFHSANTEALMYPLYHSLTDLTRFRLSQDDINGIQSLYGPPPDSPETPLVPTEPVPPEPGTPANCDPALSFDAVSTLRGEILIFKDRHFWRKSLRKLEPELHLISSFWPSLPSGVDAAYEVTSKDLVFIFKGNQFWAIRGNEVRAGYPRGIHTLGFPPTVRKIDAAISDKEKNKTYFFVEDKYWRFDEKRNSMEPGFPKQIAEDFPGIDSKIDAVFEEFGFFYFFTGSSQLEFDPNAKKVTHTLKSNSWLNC

[7] = target: Macrophage metalloelastase (Homo sapiens, UniProt P39900); assay: Inhibition of human MMP-12 after 60 mins
[8] = target: T1, Disintegrin and metalloproteinase domain-containing protein 17; assay: Inhibition of human TACE after 5 mins
Matrilysin = target: T7, Matrilysin (Homo sapiens, UniProt P09237); assay: Inhibition of human MMP-7 after 45 mins
T7 sequence (P09237 whole entry): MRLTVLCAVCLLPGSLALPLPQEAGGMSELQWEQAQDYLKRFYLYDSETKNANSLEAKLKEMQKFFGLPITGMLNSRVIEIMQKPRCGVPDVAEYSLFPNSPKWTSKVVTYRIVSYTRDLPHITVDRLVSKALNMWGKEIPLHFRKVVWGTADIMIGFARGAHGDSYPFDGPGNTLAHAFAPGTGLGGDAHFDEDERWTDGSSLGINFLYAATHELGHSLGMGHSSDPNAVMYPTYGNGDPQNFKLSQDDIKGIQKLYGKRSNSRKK

[9] = target: T8, A disintegrin and metalloproteinase with thrombospondin motifs 5 (Homo sapiens) (UniProt Q9UNA0); assay: Inhibition of human recombinant ADAMTS-5 using bovine articular aggrecan as substrate incubated 20 mins prior to substrate addition measured after 48 hrs by spectrophotometry
T8 sequence (whole entry): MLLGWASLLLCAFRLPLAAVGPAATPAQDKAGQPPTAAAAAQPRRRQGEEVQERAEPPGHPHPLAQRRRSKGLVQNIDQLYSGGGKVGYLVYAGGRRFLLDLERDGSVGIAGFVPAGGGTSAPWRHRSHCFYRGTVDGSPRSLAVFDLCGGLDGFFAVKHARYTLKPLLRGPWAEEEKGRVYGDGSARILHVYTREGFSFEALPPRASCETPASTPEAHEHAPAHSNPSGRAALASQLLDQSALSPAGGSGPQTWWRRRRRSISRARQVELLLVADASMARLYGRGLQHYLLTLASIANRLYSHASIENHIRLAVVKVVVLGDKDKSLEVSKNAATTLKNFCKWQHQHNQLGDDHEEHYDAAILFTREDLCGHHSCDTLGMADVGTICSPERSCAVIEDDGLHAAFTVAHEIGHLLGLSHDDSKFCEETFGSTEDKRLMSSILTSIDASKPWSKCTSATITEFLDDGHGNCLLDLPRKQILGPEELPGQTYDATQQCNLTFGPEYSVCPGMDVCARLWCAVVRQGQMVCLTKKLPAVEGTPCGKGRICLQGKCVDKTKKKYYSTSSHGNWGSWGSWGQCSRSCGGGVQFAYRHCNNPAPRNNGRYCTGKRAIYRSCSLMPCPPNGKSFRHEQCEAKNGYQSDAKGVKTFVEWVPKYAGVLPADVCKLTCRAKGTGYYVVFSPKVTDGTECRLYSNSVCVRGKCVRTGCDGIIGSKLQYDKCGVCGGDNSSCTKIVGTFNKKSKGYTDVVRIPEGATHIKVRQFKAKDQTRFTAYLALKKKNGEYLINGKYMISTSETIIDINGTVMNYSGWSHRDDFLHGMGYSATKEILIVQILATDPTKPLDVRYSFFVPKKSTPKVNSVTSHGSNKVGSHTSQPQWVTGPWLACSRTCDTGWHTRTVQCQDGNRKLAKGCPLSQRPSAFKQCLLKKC
Method in brief: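 ADAMTS-5 (3.4 µL of 600 nM stock) was pre-incubated 20 min at 37 °C with compound or 4% DMSO vehicle in Tris/NaCl/CaCl₂/Brij35, pH 7.5. Bovine articular aggrecan (50 µg/mL final) was added for 48 h at 37 °C, then stopped with EDTA. Samples were bound to PVDF and digested with chondroitinase ABC and keratanase. The ARGSVIL neoepitope was detected by BC-3 ELISA with TMB, read at 450 nm.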

[10] = target: T6, 72 kDa type IV collagenase; assay: Inhibition of human MMP-2 using NFF-2 as substrate at 10 uM after 90 mins
Target sequence in this assay (P08253 110-660 limits assumed): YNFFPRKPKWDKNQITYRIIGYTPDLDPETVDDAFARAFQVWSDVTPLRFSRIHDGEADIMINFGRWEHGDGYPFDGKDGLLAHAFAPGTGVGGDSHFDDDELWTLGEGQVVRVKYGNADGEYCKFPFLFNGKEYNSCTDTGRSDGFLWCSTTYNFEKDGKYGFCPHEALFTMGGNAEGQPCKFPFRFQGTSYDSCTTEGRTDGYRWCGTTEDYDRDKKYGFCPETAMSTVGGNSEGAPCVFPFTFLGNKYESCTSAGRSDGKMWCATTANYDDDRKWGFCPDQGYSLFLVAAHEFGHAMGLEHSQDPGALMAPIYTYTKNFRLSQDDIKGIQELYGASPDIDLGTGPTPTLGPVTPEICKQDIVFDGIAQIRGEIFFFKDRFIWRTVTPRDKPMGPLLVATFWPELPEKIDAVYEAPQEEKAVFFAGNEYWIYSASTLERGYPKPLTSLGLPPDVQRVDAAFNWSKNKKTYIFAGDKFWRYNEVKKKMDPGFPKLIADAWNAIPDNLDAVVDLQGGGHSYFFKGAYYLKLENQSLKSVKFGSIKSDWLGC

[11] = target: T4, Matrix metalloproteinase-9; assay: Inhibition of human MMP-9 using NFF-2 as substrate after 90 mins

T4 sequence (P14780 whole entry): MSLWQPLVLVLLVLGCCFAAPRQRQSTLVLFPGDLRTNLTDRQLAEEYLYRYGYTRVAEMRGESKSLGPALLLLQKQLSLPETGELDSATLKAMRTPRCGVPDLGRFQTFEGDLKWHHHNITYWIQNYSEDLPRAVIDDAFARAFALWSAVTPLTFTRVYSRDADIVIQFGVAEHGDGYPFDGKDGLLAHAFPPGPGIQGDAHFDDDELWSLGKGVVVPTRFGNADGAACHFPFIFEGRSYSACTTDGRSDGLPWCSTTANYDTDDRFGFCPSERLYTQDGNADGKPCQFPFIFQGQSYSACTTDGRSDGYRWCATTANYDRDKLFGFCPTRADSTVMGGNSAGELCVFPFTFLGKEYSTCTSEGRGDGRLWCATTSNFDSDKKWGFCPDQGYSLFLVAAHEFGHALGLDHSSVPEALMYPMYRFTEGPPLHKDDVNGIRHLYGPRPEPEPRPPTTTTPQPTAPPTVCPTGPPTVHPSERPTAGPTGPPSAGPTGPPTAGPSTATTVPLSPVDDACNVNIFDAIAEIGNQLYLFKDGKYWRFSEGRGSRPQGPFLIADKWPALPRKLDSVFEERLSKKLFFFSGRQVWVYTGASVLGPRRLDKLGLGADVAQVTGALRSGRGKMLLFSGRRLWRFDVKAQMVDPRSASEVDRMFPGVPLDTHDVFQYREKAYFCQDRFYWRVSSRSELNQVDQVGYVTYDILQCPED
T1 sequence (P78536 whole entry, the tested form may be a part): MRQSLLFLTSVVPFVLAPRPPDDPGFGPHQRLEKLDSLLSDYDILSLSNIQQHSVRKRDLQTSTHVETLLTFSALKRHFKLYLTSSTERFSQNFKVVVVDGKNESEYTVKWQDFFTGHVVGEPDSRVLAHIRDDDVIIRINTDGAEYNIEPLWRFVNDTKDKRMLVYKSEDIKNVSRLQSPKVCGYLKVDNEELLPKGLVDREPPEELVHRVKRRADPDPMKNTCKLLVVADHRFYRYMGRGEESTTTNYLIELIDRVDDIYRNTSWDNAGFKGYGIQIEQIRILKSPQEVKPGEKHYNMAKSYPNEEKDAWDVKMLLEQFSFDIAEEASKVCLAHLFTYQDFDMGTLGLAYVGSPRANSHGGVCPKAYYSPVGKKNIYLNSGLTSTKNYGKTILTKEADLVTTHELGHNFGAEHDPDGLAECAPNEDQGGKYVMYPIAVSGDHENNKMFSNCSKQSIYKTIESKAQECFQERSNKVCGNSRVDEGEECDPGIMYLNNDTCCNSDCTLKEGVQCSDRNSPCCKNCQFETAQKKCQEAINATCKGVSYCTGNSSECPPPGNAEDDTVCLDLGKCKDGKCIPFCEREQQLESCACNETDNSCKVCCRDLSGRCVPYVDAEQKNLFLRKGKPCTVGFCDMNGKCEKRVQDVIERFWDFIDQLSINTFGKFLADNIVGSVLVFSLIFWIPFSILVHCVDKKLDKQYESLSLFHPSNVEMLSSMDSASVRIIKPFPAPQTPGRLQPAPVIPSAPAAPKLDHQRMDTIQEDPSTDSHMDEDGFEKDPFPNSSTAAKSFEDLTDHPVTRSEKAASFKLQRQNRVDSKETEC
Chain of Macrophage metalloelastase (P39900 whole entry, the tested form may be a part): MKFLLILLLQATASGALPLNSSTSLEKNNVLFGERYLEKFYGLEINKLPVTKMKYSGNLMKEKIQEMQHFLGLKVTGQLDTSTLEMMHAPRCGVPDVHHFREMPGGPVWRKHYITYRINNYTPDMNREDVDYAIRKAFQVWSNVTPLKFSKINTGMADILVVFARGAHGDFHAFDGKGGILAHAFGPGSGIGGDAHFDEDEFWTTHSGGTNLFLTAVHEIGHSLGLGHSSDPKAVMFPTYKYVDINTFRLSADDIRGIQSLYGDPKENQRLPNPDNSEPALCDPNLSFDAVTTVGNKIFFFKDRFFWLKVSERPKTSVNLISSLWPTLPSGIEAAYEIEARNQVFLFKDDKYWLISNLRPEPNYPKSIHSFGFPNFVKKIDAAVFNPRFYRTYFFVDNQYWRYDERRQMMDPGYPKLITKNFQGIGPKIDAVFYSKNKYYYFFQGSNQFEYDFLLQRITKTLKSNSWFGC
Chain of Neutrophil collagenase (P22894 whole entry): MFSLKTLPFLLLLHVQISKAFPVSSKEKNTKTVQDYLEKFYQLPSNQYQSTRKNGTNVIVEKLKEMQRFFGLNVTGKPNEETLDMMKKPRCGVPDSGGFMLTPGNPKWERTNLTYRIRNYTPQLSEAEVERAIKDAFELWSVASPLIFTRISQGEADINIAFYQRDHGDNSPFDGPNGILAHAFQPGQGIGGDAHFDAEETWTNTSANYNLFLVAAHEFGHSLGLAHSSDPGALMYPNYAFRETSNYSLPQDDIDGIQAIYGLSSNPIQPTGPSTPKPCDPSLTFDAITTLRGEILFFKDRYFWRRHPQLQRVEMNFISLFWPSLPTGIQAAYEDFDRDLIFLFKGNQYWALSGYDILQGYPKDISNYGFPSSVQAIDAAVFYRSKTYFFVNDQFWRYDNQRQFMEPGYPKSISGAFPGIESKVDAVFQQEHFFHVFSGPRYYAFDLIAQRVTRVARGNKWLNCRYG

inhibition [1]: < 10% | inhibition (Stromelysin-1 [2]): < 10% | inhibition [3]: < 10% | IC50 (Neutrophil collagenase): 47 µM | inhibition [4]: < 10% | IC50 (Interstitial collagenase): > 10 µM | IC50 [5]: > 10 µM | IC50 (Stromelysin-1 [6]): > 10 µM | IC50 [7]: > 100 µM | IC50 [8]: > 10 µM | IC50 (Matrilysin): > 100 µM | inhibition [9]: Dose-dependent effect | inhibition [10]: < 10% | IC50 [11]: > 10 µM
Compound: O=C(COc1ccc(Cl)cc1)NNC(=S)NCCCCC1CCCCC1
